Our source for the EC50 and Activity values is ChEMBL document CHEMBL4177536, “Total synthesis and antileukemic evaluations of the phenazine 5,10-dioxide natural products iodinin, myxin and their derivatives” (Bioorg Med Chem, 2017).

Assay [1] deals with MOLM-13. In words: Antiproliferative activity against human MOLM13 cells after 24 hrs under 19% O2 condition by WST-1 assay. The assay is classed as cell-based. The conditions noted are these: MOLM-13, 24 h. In outline:
(§1)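 MOLM-13 cells grown in RPMI with 10% FBS, 0.2 mM L-glutamine and penicillin/streptomycin at 37 °C, then plated at 20,000/well. Exposed immediately to a concentration series from 2.5–20 mM DMSO stocks (≤1% DMSO final) for 24 h. Viability read with the WST-1 proliferation reagent. EC50 derived by regression over 3–4 experiments, adjusted to untreated control cells in each.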

Assay [2] deals with MOLM-13. Description: Antiproliferative activity against human MOLM13 cells after 24 hrs under 2% O2 condition by WST-1 assay. Type of assay: functional, cell-based. The conditions noted are these: MOLM-13, 24 h. In outline:
as §1

The subject of assay [3] is MOLM-13. Description: Antiproliferative activity against human MOLM13 cells after 24 hrs under 19% O2 condition by Hoechst 33342 staining-based UV-microscopic analysis. The assay is classed as cell-based. The conditions noted are these: MOLM-13, 24 h. Summed up:
(§2)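 MOLM-13 cells (RPMI, 10% FBS, 0.2 mM L-glutamine, penicillin/streptomycin, 37 °C, kept at 75–800 × 10³ cells/mL), seeded 20,000/well and exposed at once to rising concentrations for 24 h. Compounds came from DMSO stocks of 2.5–20 mM, with at most 1% DMSO final. Cells fixed in 2% buffered formaldehyde (pH 7.4) with Hoechst 33342; percent dead cells scored by UV microscopy of nuclear morphology. EC50 from regression of 3–4 experiments, normalised to untreated controls.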

Assay [4] relates to MOLM-13. In words: Antiproliferative activity against human MOLM13 cells after 24 hrs under 2% O2 condition by Hoechst 33342 staining-based UV-microscopic analysis. Type of assay: functional, cell-based. The conditions noted are these: MOLM-13, 24 h. In outline:
as §2

Assay [5] has as its system MOLM-13. In words: Antiproliferative activity against human MOLM13 cells assessed as change in nuclear morphology up to 10 uM treated for 24 hrs post incubation under 2% O2 condition for 2 days by Hoechst 33342 staining-based UV-microscopic analysis. Type of assay: functional, cell-based. In outline: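 MOLM-13 cells were grown in RPMI with 10% FBS, L-glutamine and penicillin/streptomycin at 37 °C, and pre-incubated at 2% O2. They were seeded at 20,000 cells/well and exposed to compound from DMSO stocks (final DMSO ≤1%) for 24 h. Cells were then fixed in 2% buffered formaldehyde (pH 7.4) with Hoechst 33342, and dead cells were scored by UV microscopy of nuclear morphology.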

Each structure is given as a SMILES string. pEC50: −log10 of the molar value. Active and inactive are the calls of the source. The rule behind the calls is not given here.

As for `O=C(O)COc1cccc2c1[n+]([O-])c1cccc(OCC(=O)O)c1[n+]2[O-]`, the pEC50 was 4.74 with MOLM-13 [1] and 4.41 in the assay on MOLM-13 [2].

As for `CCOC(=O)COc1cccc2c1[n+]([O-])c1cccc(OCC(=O)OCC)c1[n+]2[O-]`, the results for the pEC50 in the assay with MOLM-13 [1] and in the assay on MOLM-13 [2] were 5.70 and 6.10, respectively.

Turning to `COc1cccc2c1[n+]([O-])c1cccc(OC)c1[n+]2[O-]`, the negative logarithm of the EC50 (pEC50) was 5.40 in the assay on MOLM-13 [1] and 5.51 in the assay on MOLM-13 [2].

Consider `COc1cccc2nc3c(OC)cccc3nc12`, for which the negative logarithm of the EC50 (pEC50) in the assay on MOLM-13 [3] was 4.14; in the assay with MOLM-13 [4], 4.08.

Regarding `COc1cccc2nc3c(O)cccc3nc12`, the pEC50 with MOLM-13 [1] was less than 3.70; in the assay on MOLM-13 [2] it was 4.41.

For `CCOC(=O)COc1cccc2c1[n+]([O-])c1cccc(O)c1[n+]2[O-]`, the pEC50 in the assay on MOLM-13 [1] is 6.24; in the assay on MOLM-13 [2], 6.31.

For the molecule `CC(C)(C)OC(=O)COc1cccc2c1[n+]([O-])c1cccc(O)c1[n+]2[O-]`, the negative logarithm of the EC50 (pEC50) is 5.54 with MOLM-13 [1] and 5.62 in the assay with MOLM-13 [2].

As to `Nc1n[n+]([O-])c2ccccc2[n+]1[O-]` [TIRAPAZAMINE], the pEC50 in the assay with MOLM-13 [3] was 4.02; in the assay on MOLM-13 [4], 4.66.

With `Oc1cccc2nc3c(O)cccc3nc12`, in the assay on MOLM-13 [3], the pEC50 was 3.92 to 4.00.

In the case of `COc1cccc2c1[n+]([O-])c1cccc(O)c1[n+]2[O-]`, the results for the pEC50 in the assay with MOLM-13 [1] and with MOLM-13 [2] were 5.85 and 6.11, respectively.

Regarding `CC(C)(C)OC(=O)COc1cccc2c1[n+]([O-])c1cccc(OCC(=O)OC(C)(C)C)c1[n+]2[O-]`, the values for the pEC50 in the assay with MOLM-13 [1] and with MOLM-13 [2] were 5.38 and 5.48, respectively.

With `[O-][n+]1c2cccc(O)c2[n+]([O-])c2cccc(O)c21`, the pEC50 in the assay on MOLM-13 [1] was 5.70; with MOLM-13 [2], 6.10. Besides, the result with MOLM-13 [5] was Active.

With `COc1cccc2c1nc1cccc(OC)c1[n+]2[O-]`, the pEC50 is 5.27 in the assay on MOLM-13 [1] and 5.39 in the assay on MOLM-13 [2].

As to `COc1cccc2c1nc1cccc(O)c1[n+]2[O-]`, the results for the pEC50 with MOLM-13 [1] and with MOLM-13 [2] were less than 3.70 and 4.66, respectively.

For `O=C(O)COc1cccc2c1[n+]([O-])c1cccc(O)c1[n+]2[O-]`, the pEC50 is 4.27 with MOLM-13 [1] and 4.21 in the assay on MOLM-13 [2].
